The values below come from ChEMBL document CHEMBL1154186, “Synthesis, kinase inhibitory potencies, and in vitro antiproliferative evaluation of new Pim kinase inhibitors” (J Med Chem, 2009).

In assay [1] the target is Homeodomain-interacting protein kinase 3 (Homo sapiens) (UniProt Q9H422). Kind of assay: Inhibition of HIPK3 assessed as residual enzyme activity at 10 uM relative to untreated control. Summed up: (§1)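 Kinases of human origin, except CK1δ, which is rat. Run in 50 mM Tris/HCl pH 7.5, 0.1 mM EGTA, 0.1% 2-mercaptoethanol and 10 mM Mg acetate, with [γ-33P]ATP at 20 µM, 30 min at 21 °C. Acid-stopped and captured on P81 filters. Compound tested at 10 µM; residual % of uninhibited control, duplicate determinations.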
Chain of Homeodomain-interacting protein kinase 3 (Homo sapiens) (Q9H422 whole entry, looked up): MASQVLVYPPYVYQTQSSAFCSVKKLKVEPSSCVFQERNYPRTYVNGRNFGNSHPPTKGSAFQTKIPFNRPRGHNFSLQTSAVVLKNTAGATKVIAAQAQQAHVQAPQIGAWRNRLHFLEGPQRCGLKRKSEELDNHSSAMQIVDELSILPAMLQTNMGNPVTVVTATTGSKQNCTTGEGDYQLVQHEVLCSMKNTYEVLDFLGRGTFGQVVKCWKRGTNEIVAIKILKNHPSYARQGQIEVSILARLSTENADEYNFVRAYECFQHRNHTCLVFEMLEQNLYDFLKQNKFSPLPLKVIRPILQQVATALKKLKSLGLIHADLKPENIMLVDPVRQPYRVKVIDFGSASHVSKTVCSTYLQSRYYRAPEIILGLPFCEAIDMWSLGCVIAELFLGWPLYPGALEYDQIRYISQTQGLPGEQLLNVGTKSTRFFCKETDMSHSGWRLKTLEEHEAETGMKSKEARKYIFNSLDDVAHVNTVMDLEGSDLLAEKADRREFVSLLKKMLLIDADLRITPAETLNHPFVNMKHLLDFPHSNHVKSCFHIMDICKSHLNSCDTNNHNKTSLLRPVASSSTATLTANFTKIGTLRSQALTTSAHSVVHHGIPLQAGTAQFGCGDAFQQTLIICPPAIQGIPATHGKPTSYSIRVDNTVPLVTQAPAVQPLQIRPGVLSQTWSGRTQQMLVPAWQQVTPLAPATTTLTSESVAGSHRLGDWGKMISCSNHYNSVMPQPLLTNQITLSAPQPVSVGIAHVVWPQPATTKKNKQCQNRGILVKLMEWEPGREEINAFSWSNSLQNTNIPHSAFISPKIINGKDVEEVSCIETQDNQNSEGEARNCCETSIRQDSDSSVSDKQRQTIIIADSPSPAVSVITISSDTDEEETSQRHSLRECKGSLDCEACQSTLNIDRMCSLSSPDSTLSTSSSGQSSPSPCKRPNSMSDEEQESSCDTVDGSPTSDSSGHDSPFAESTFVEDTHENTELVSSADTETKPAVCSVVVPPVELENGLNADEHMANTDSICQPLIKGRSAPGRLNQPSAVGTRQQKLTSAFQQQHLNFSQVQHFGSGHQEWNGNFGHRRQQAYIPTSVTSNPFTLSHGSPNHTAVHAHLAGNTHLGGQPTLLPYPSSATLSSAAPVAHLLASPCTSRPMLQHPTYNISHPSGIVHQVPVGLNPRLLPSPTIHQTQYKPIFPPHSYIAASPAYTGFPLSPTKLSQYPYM

The target of assay [2] is Serine/threonine-protein kinase PAK 5 (Homo sapiens) (UniProt Q9P286). Put plainly: Inhibition of PAK5 assessed as residual enzyme activity at 10 uM relative to untreated control. Summed up:
as §1

In assay [3] the target is Ribosomal protein S6 kinase beta-1 (Homo sapiens) (UniProt P23443). Kind of assay: Inhibition of S6K1 assessed as residual enzyme activity at 10 uM relative to untreated control. Put shortly: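 Buffer Tris/HCl pH 7.5, EGTA and 2-mercaptoethanol. 30 min at 21 °C, compound at 10 µM. P81 filter read-out. Residual activity versus control, duplicates.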
Chain of Ribosomal protein S6 kinase beta-1 (Homo sapiens) (P23443 whole entry, looked up): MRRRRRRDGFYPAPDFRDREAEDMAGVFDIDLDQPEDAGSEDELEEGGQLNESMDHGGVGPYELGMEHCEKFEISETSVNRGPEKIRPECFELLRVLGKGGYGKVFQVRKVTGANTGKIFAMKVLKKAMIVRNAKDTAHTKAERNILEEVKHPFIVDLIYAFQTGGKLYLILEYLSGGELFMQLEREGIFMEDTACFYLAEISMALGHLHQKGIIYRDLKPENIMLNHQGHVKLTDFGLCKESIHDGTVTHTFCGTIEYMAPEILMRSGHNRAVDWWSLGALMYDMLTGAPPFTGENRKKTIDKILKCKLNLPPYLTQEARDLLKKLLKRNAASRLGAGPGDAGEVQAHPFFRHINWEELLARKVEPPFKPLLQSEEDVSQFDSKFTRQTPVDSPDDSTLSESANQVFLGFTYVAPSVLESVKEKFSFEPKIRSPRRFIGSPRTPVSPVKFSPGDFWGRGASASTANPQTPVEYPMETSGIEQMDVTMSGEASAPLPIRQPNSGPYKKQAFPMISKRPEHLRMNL
Assay [4] concerns the target Protein kinase C alpha type (Homo sapiens) (UniProt P17252). Kind of assay: Inhibition of PKCalpha assessed as residual enzyme activity at 10 uM relative to untreated control. Put shortly:
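Histone H1 (0.1 mg/mL) as substrate, 20 µM [γ-33P]ATP, 10 mM Mg acetate. Run 30 min at 21 °C with 10 µM compound. Radiolabel captured on P81 filters. Expressed as % of uninhibited control, duplicates.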

For assay [5], the target named is T1, Serine/threonine-protein kinase BRSK2 (Homo sapiens) (UniProt Q8IWQ3).
T1 sequence (whole entry): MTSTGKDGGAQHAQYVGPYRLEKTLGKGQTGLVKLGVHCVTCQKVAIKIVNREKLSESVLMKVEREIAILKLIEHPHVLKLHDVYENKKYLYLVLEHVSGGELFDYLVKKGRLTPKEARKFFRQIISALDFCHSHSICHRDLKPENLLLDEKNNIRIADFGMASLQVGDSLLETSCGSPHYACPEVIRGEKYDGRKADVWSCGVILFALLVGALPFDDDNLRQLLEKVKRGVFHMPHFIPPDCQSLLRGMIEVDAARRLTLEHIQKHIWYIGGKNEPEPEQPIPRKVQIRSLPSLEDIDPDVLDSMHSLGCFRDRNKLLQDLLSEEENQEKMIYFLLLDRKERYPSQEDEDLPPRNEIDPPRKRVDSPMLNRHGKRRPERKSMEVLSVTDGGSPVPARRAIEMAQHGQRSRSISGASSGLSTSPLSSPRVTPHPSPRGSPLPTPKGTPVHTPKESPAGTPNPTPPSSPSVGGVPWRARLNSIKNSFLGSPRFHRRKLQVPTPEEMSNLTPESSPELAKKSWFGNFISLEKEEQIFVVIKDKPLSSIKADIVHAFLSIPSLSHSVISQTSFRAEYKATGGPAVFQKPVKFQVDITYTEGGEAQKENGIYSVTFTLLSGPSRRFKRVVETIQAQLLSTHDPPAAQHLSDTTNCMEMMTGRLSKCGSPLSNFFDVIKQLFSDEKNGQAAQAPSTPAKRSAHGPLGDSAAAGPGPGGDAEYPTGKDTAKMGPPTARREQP
Put plainly: Inhibition of BRSK2 assessed as residual enzyme activity at 10 uM relative to untreated control. Put shortly:
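Assayed with [γ-33P]ATP at 50 µM and 10 mM Mg acetate in 50 mM Tris/HCl pH 7.5, 0.1 mM EGTA, 0.1% 2-mercaptoethanol, 30 min, 21 °C. Phosphoric acid stop, P81 filter capture. ERK2 and Lck are mouse; AMPK is rat. 10 µM compound; % activity remaining relative to control without inhibitor, duplicates.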

Assay [6] concerns the target T2, Inhibitor of nuclear factor kappa-B kinase subunit beta (Homo sapiens) (UniProt O14920).
T2 sequence (whole entry): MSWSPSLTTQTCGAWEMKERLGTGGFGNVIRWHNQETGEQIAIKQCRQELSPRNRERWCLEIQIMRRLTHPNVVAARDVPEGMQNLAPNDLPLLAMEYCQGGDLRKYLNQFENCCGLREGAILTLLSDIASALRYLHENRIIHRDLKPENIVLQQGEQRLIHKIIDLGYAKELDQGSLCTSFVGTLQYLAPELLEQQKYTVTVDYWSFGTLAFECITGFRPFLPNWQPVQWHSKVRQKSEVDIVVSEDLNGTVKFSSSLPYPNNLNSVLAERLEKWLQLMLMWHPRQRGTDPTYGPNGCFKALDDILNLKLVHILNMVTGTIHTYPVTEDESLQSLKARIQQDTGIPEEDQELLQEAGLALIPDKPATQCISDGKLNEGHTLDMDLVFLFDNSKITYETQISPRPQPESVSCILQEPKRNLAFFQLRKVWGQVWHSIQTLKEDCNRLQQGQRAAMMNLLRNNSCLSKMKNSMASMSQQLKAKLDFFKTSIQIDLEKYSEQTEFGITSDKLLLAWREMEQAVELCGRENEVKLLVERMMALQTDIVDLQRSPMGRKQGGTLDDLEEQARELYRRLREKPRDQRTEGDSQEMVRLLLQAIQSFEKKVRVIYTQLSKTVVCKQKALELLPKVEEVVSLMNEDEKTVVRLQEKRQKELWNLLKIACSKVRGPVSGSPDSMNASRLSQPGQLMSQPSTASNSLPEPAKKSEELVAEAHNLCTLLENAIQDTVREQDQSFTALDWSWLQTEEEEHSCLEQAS
Kind of assay: Inhibition of IKK-beta assessed as residual enzyme activity at 10 uM relative to untreated control. Put shortly: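 Radiometric filter-binding assay at 21 °C for 30 min. Mix: 50 mM Tris/HCl pH 7.5, 0.1 mM EGTA, 0.1% 2-mercaptoethanol, 10 mM Mg acetate and [γ-33P]ATP (800 cpm/pmol) at 5 µM. Stopped with orthophosphoric acid and spotted on P81. Compound at 10 µM; activity given as % remaining versus no-inhibitor control, duplicates. Kinases human full-length unless noted.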

Assay [7] deals with T3, Serine/threonine-protein kinase 3 (Homo sapiens) (UniProt Q13188).
T3 sequence (whole entry): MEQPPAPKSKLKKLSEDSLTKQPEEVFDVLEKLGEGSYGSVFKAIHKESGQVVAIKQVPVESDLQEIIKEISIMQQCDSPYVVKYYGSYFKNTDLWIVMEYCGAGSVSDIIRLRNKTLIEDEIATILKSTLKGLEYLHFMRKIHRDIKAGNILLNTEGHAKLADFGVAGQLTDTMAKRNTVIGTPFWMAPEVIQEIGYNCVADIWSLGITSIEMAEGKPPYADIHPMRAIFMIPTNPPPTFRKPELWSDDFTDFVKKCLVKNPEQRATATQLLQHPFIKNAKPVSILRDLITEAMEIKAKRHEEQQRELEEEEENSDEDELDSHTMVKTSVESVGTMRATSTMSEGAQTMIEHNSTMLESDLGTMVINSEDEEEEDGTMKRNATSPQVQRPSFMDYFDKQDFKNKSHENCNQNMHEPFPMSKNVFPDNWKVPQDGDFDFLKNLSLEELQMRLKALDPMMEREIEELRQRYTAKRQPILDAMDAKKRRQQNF
Put plainly: Inhibition of MST2 assessed as residual enzyme activity at 10 uM relative to untreated control. Summed up:
as §1

Chain of Serine/threonine-protein kinase PAK 5 (Homo sapiens) (Q9P286 whole entry, looked up): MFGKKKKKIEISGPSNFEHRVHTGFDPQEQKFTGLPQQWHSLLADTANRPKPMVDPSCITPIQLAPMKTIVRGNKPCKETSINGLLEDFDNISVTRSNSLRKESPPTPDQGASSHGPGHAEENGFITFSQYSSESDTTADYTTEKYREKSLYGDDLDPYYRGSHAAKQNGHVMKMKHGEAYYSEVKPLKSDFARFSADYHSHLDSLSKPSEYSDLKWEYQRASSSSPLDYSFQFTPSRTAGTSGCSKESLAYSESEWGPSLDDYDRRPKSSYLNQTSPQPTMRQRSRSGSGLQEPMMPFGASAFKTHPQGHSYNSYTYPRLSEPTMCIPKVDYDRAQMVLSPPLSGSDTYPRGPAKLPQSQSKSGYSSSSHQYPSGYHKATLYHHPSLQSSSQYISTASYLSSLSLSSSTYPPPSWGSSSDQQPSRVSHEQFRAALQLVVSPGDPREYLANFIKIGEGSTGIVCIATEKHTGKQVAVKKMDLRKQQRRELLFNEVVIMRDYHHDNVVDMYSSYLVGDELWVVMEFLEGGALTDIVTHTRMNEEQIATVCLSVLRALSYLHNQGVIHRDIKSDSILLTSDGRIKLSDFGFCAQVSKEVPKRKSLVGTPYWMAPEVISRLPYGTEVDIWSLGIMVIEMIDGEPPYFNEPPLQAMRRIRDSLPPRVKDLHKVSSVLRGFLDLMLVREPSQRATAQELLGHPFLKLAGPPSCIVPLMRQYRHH

Turning to `c1ccc2c(c1)[nH]c1c3cc[nH]c3ccc21`, the Activity in assay [1] worked out at 106%; in assay [2], 99%; in assay [3] it was 87%; in assay [4], 103%; in assay [5] it was 76%; in assay [6] it was 110%. In addition, in assay [7], the Activity is 77%.

With `O=Cc1c[nH]c2ccc3c4ccccc4[nH]c3c12`, the Activity was 100% in assay [1]; 96% in assay [2]; 82% in assay [3]; 95% in assay [4]; 101% in assay [5]; 108% in assay [6]. Besides, the Activity in assay [7] was 96%.

Regarding `c1ccc2c(c1)[nH]c1c2ccc2cc[nH]c21`, the Activity in assay [1] worked out at 97%; in assay [2], 82%; in assay [3], 89%; in assay [4] it was 111%; in assay [5] it was 58%; in assay [6], 106%. Further, the Activity in assay [7] turned out to be 82%.

`O=Cc1c[nH]c2c1ccc1c3ccccc3[nH]c12`: the Activity was found to be 64% in assay [1]; 87% in assay [2]; 84% in assay [4]; 22% in assay [5]; 71% in assay [6]; 63% in assay [7].
